We go through 15 compounds from PubChem BioAssay AID588479 (NMMLSC, 2011).

Holding throughout (experiment): inhibitors of GTP binding to eight small GTPases, SAR follow-up, biochemical, round 1 SAR, Mg buffer, multiplex flow cytometry (AID 588479)
(In general: A flow cytometer gives signals particle by particle.)

In assay [1] the target is RhoWT. As to conditions: multiplex GST-GTPase beads, Bodipy-GTP binding, wild type; for response, lower = inhibition: at 100 µM (top of the series). A digest of the protocol:
(§1)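 Test system: Multiplexed GST-tagged GTPases (Rab7, H-Ras, Rac, Rho, Cdc42) on colour-coded beads | Compound dosing: Nine-point compound series, 1:3 steps, 10 nM to 100 µM | Timing: Beads, compound and labeled GTP incubated 40–45 min at 4 °C | Detection: Flow cytometry, green median fluorescence per bead | Measure: Normalized response, EC50 by four-parameter fit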

The target in assay [2] is Cdc42ACT. As to conditions: multiplex GST-GTPase beads, Bodipy-GTP binding, constitutively active; for response, lower = inhibition: at 100 µM (top of the series). A digest of the protocol:
as §1

The target in assay [3] is Cdc42WT. As to conditions: multiplex GST-GTPase beads, Bodipy-GTP binding, wild type; for response, lower = inhibition: at 100 µM (top of the series). A digest of the protocol: as §1
Assay [4] concerns the target RacACT. As to conditions: multiplex GST-GTPase beads, Bodipy-GTP binding, constitutively active; for response, lower = inhibition: at 100 µM (top of the series). The procedure, abridged: as §1
In assay [5] the target is RacWT. As to conditions: multiplex GST-GTPase beads, Bodipy-GTP binding, wild type; for response, lower = inhibition: at 100 µM (top of the series). A digest of the protocol: as §1
Assay [6] concerns the target RasACT. As to conditions: multiplex GST-GTPase beads, Bodipy-GTP binding, constitutively active. The procedure, abridged: as §1

Records with an inconclusive call do not appear. Calls of active or inactive are those of the source.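 How the source made its calls: active means eight-GTPase mean potency score over 50, needing half-effect dose up to 10 µM and response span 30% or more; inconclusive means no clear call, values can overlap the other calls; inactive means the rest.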

The EC50 is the concentration at which the effect is half-maximal. For `CC1(C)Cc2c(sc(NC(=S)NC(=O)c3ccccc3F)c2C(=O)O)CO1`, the EC50 in assay [1] was 0.065 µM; in assay [2], 0.06 µM; in assay [3], 0.064 µM; in assay [4], 0.059 µM; in assay [5] it was 0.058 µM.
As to `Cc1ccc(NC(=O)Nc2sc3c(c2C(=O)O)CCN(C)C3)cc1`, the “response, lower = inhibition” value in assay [1], in assay [2], in assay [3], in assay [4] and in assay [5] was “inactive” in each case.
Regarding `COc1cccc(C(=O)NC(=S)Nc2sc3c(c2C(=O)O)CC(C)(C)OC3)c1`, the EC50 is 0.111 µM in assay [1]; 0.122 µM in assay [2]; 0.118 µM in assay [3]; 0.122 µM in assay [4]; 0.141 µM in assay [5].
Consider `CC1(C)Cc2c(sc(NC(=O)Cc3ccccc3)c2C(=O)O)CO1`, for which the “response, lower = inhibition” value in assay [1], in assay [2], in assay [3], in assay [4] and in assay [5] was “inactive” each time.
For the compound `CCOC(=O)c1c(NC(=O)Nc2ccc(F)cc2)sc2c1CCN(C)C2`, the “response, lower = inhibition” value in assay [2] is “inactive”.
For `CCOC(=O)c1c(N)sc2ccccc12`, the “response, lower = inhibition” value in assay [1], in assay [2], in assay [3], in assay [4] and in assay [5] was “inactive” throughout.
`COc1ccc(C(=O)NC(=S)Nc2sc3c(c2C(=O)O)CC(C)(C)OC3)cc1`: the EC50 in assay [1] is 0.139 µM; in assay [2] it was 0.143 µM; in assay [3], 0.127 µM; in assay [4], 0.142 µM; in assay [5], 0.133 µM.
For `CC1(C)Cc2c(sc(NC(=S)NC(=O)c3cccc(F)c3)c2C(=O)O)CO1`, the EC50 in assay [1] was 0.499 µM; in assay [2], 0.465 µM; in assay [3], 0.493 µM; in assay [4], 0.466 µM; in assay [5], 0.471 µM.
Regarding `CC1(C)Cc2c(sc(NC(=S)Nc3ccccc3)c2C(=O)O)CO1`, the “response, lower = inhibition” value in assay [1], in assay [2], in assay [3], in assay [4] and in assay [5] was “inactive” each time. Also, in assay [6], the EC50 was 1.78 µM.
In the case of `CCOC(=O)c1c(NC(=O)Nc2ccc(C)cc2)sc2c1CCN(C)C2`, in assay [2], the “response, lower = inhibition” value was “inactive”.
For `CC1(C)Cc2c(sc(NC(=S)NC(=O)c3cccc(Br)c3)c2C(=O)O)CO1`, the “response, lower = inhibition” value in assay [1], in assay [2], in assay [3], in assay [4] and in assay [5] was “inactive” in each case.
Consider `COC(=O)c1c(N)sc2c1CC(C)(C)OC2`, for which the “response, lower = inhibition” value in assay [2] is “inactive”.
Consider `CC1(C)Cc2c(sc(NC(=S)NC(=O)c3ccc(Br)cc3)c2C(=O)O)CO1`, for which the EC50 in assay [1] was 0.28 µM; in assay [2], 0.17 µM; in assay [3] it was 0.154 µM; in assay [4], 0.204 µM; in assay [5] it was 0.214 µM.
Take `CC1(C)Cc2c(sc(NC(=S)NC(=O)c3ccccc3Br)c2C(=O)O)CO1`: the results for the EC50 in assay [1], in assay [3] and in assay [4] were 0.07 µM, 0.069 µM and 0.071 µM, respectively. The “response, lower = inhibition” value in assay [2] and in assay [5] was “inactive” in each case.
For `CC1(C)CCc2sc(NC(=S)NC(=O)c3ccccc3)c(C(=O)O)c2C1`, the EC50 is 0.081 µM in assay [1]; 0.106 µM in assay [2]; 0.099 µM in assay [3]; 0.109 µM in assay [4]; 0.089 µM in assay [5].
